Measured values from different studies.
Compare with care: the assays were run in different laboratories.
Cell line: HepG2
Read-out: cell growth or viability

For `COc1ccc(-c2cc(-c3ccc(Cl)cc3)c3c(=O)n(C)c(=O)n(C)c3n2)cc1`, the IC50 was 17.3 µM (MTT; 48 h).
`CN(C)c1cc(NC(=O)CCc2ccccc2)c(O)c2c1C[C@H]1C[C@H]3[C@H](N(C)C)C(O)=C(C(N)=O)C(=O)[C@@]3(O)C(O)=C1C2=O` has an IC50 of 165 µg/mL (ATP luminescence; 72 h).
`CC(=NNC(=O)c1ccccc1O)c1ccc(Nc2nnc(-c3ccc(Cl)cc3)c3ccccc23)cc1` has a viability of 87.2% (MTT; 1.25 µM, 24 h).
With `Cc1nc2ccc(CN(C)c3ccc(C(=O)N[C@@H](CCC(=O)O)C(=O)O)s3)cc2c(=O)[nH]1` the IC50 was 1.34 µM (MTT; 48 h).
`C=CC(=O)NC1CCN(c2ncc3ncnc(Nc4ccc(Oc5ccc6c(c5)ncn6C)c(C)c4)c3n2)CC1` has an EC50 of 0.335 µM.
With `CC(=O)c1nn(-c2ccc(C)cc2)/c(=N/N=C(\C)c2ccc(NC(=O)c3ccccc3)cc2)s1` the viability was 28.5% (MTT; 0.156 µM).
The viability of `CC(=NNC(=O)c1ccncc1)c1ccc(Nc2nnc(-c3ccc(Cl)cc3)c3ccccc23)cc1` is reported as 3.92% (MTT; 2.5 µM, 24 h).
With `CCOC(=O)c1nn(-c2cccc(Cl)c2)/c(=N/N=C(\C)c2ccc(NC(=O)c3ccccc3)cc2)s1` the viability was 3.54% (MTT; 0.312 µM).
`O=C(C=Cc1ccccc1)Nc1ccc(Oc2nnc(-c3ccc(Cl)cc3)c3ccccc23)cc1` gave a viability of 37.4% (MTT; 1.25 µM, 24 h).
`CC(=NNC(=O)COc1ccc2c(C)c(Cc3ccccc3)c(=O)oc2c1C)c1ccc(Br)cc1` has a viability of 50.6% (MTT; 6.3 µg/mL).
For `CC(=O)c1nn(-c2ccccc2Cl)/c(=N/N=C(\C)c2ccc(NC(=O)c3ccccc3)cc2)s1`, the viability was 5.77% (MTT; 1.25 µM).
`COc1ccc(-c2cc(-c3ccc(Br)cc3)c3c(=O)n(C)c(=O)n(C)c3n2)cc1` gave an IC50 of 8.49 µM (MTT; 48 h).
For `O=C(Nc1ccc(Oc2nnc(-c3ccc(Cl)cc3)c3ccccc23)cc1)c1cccc([N+](=O)[O-])c1`, the viability was 5.16% (MTT; 5 µM, 24 h).
For `CC(=O)Nc1ccc(/C(C)=N/N=c2\sc(C(C)=O)nn2-c2ccc(C)cc2)cc1`, the viability was 99.8% (MTT; 1.25 µM).
For `O=C(Nc1ccccc1)Nc1ccc(Oc2nnc(-c3ccc(Cl)cc3)c3ccccc23)cc1`, the viability was 7.03% (MTT; 0.312 µM, 24 h).
`COc1ccc(-c2cc(-c3ccc(C)cc3)nc3[nH]c(=O)[nH]c(=O)c23)cc1OC` has an IC50 of 34.7 µM (MTT; 48 h).
With `CC(=NNC(=O)c1cccnc1)c1ccc(Nc2nnc(-c3ccc(Cl)cc3)c3ccccc23)cc1` the viability was 49.9% (MTT; 0.625 µM, 24 h).
`COc1ccc(-c2cc(-c3ccc(Br)cc3)c3c(=O)[nH]c(=O)[nH]c3n2)cc1` has an IC50 of 11.2 µM (MTT; 48 h).
The viability of `CCOC(=O)c1nn(-c2cccc(Cl)c2)/c(=N/N=C(\C)c2ccc(NC(=O)c3ccc(Cl)cc3)cc2)s1` is reported as 2.86% (MTT; 0.625 µM).
